Reference: article PMC8592115 (ACS Medicinal Chemistry Letters, 2021)
Entries after “also recorded” stand apart in the source; their conditions may differ.

Columns and labels:
[1] = molecular target: T1, CXCL12 (Homo sapiens, UniProt P48061); experiment: 2D NMR chemical shift perturbation titration of 15N-CXCL12; assay type: binding; conditions: for precipitation/aggregation of CXCL12 on addition of compound: NMR titration samples
[2] = Qualitative solubility of compounds in NMR titration samples; assay type: physicochemical; conditions: samples prepared for NMR titration
In short: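 Test compound titrated into CXCL12 at increasing concentrations up to 1600 μM, with HSQC spectra recorded at each step. Solubility was scored against a cut-off of ≥1600 μM in these titration samples. Soluble compounds counted as binders if they also shifted at least two of residues I28, V39 and A40 by ≥0.5 ppm.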

[3] = molecular target: T1, CXCL12; experiment: Calculation of ligand efficiency; conditions: Table 6; LLE = pKd – cLogP

Compound | precipitation/aggregation of CXCL12 on addition of compound [1] | solubility, qualitative [2] | also measured
O=C(O)c1ccc(Nc2nc(Nc3ccc(C(=O)O)cc3)nc(-c3ccccc3)n2)cc1 [Compound 9m] | caused aggregation and precipitation of the protein |  | 
O=C(O)CSc1nc(SCC(=O)O)nc(-c2ccc(-c3ccccc3)cc2)n1 [Compound 13e] |  | insoluble; also recorded: low solubility | 
O=C(O)CSc1nc(SCC(=O)O)nc(-c2ccc(N3CCOCC3)cc2)n1 [Compound 13i] |  | qualitatively greater solubility | 
O=C(O)CSc1nc(SCC(=O)O)nc(-c2cnc3ccccc3c2)n1 [Compound 13l] | precipitated the protein from solution; also recorded: caused CXCL12 to precipitate |  | 
O=C(O)CSc1nc(SCC(=O)O)nc(-c2ccc(Oc3ccccc3)cc2)n1 [Compound 13m] | precipitated the protein from solution; also recorded: caused CXCL12 to precipitate |  | 
O=C(O)CSc1nc(SCC(=O)O)nc(-c2ccoc2)n1 [Compound 13n] | precipitated the protein from solution; also recorded: caused CXCL12 to precipitate |  | 
O=C(O)CSc1nc(SCC(=O)O)nc(C2C3CC4CC(C3)CC2C4)n1 (centres unmarked) [Compound 17, 2,2'-((6-((1r,3r)-Adamantan-2-yl)-1,3,5-triazine-2,4-diyl)bis(sulfanediyl))diacetic acid] |  |  | Kd [1]: > 1600 µM
O=C(O)CSc1nc(SCC(=O)O)nc(C2=CCCCC2)n1 [Compound 20, 2,2'-((6-(Cyclohex-1-en-1-yl)-1,3,5-triazine-2,4-diyl)bis(sulfanediyl))diacetic acid] | caused the protein to precipitate; also recorded: b 20 caused CXCL12 to precipitate |  | 
O=C(O)CSc1nc(SCC(=O)O)nc(Sc2ccccc2)n1 [Compound 24a, 2,2'-((6-(Phenylthio)-1,3,5-triazine-2,4-diyl)bis(sulfanediyl))diacetic acid] |  | not as soluble as some of our other analogues | 
O=C(O)CSc1nc(SCC(=O)O)nc(N2CCOCC2)n1 [Compound 24j] |  | notably more soluble than its analogues | LLE (lipophilic ligand efficiency) [3]: 2.07
